In ChEMBL document CHEMBL1140317, “Novel alpha-amino-3-hydroxy-5-methyl-4-isoxazole propionate (AMPA) receptor antagonists of 2,3-benzodiazepine type: chemical synthesis, in vitro characterization, and in vivo prevention of acute neurodegeneration” (J Med Chem, 2005):
pIC50: −log10 of the molar value.

Key:
[1] = target: Glutamate receptor ionotropic, AMPA (Rattus norvegicus, UniProt P19490+P19491+P19492+P19493); assay: In vitro inhibition of AMPA receptor mediated currents in primary cultured rat fetal hippocampal neurons; type: tissue-based, Hippocampus
Summary of the method: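 Whole-cell patch clamp at −60 mV on hippocampal neurons from E19 Wistar rat fetuses, cultured 6–14 days (cytosine-arabinoside from day 6). Inward currents were evoked by bath-perfused kainate in pH 7.4 HEPES medium with CsCl pipet solution. Antagonist was bath-applied after 90 s preincubation in 0.3% DMSO final. Currents were normalized to the no-antagonist value, 5–6 cells per point, and the logistic fit gave IC50.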

Rattus norvegicus [2] = assay: Half life was measured after iv injection in rats; conditions: in vivo
Rattus norvegicus [3] = assay: Plasma clearance was measured after iv injection in rats
Mus musculus [4] = assay: Effect on brain lesion measured 24 hour after permanent MCA occlusion in mice upon four i.p. doses of 10 mg/kg (n=10); type: functional; conditions: route intraperitoneal
Summary of the method: (§1)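 Male NMRI mice (23–30 g) under Avertin anesthesia (240 mg/kg ip), rectal temperature held at 37 ± 0.5 °C during surgery, underwent permanent MCA occlusion. Four ip injections in 10% cremophor EL were given 1 h before and 0, 1 and 2 h after occlusion. At 24 h, infarct volume was measured by TTC staining (Cavalieri principle). Results are mean ± SD versus vehicle, ANOVA with Dunnett test.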

Rattus norvegicus [5] = assay: Effect on total cerebral infarct volume measured 24 hour after permanent MCA occlusion in rat upon four i.p. doses of 30 mg/kg (n=10); type: functional; conditions: route intraperitoneal
Summary of the method: (§2)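 Male Fischer-344 rats with permanent MCA occlusion received four ip injections in 10% cremophor EL at 1, 2, 3 and 4 h after occlusion. Total infarct volume (cortex and striatum) was measured 24 h after occlusion by TTC staining with Cavalieri volume calculation. Results are mean ± SD versus vehicle group, ANOVA followed by Dunnett test.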

[6] = Volume of distribution was measured; type: ADME, organism-based; conditions: in vivo; read-out: Volume of distribution
Summary of the method: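 Rats were given 2.5 mg/kg iv. Plasma was sampled at nine time points from 5 min to 7 h, precipitated with acetonitrile (1:5) and quantified by LC/MS/MS against matrix calibration curves with an internal standard, C18 column, water/acetonitrile with 0.1% acetic acid gradient. Volume of distribution was calculated from the concentration–time data.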

Rattus norvegicus [7] = assay: Effect on total cerebral infarct volume measured 24 hour after permanent MCA occlusion in rat upon four i.p. doses of 10 mg/kg (n=15); type: functional; conditions: route intraperitoneal; summary of the method: as §2
Rattus norvegicus [8] = assay: Effect on total cerebral infarct volume measured 24 hour after permanent MCA occlusion in rat upon four i.p. doses of 3 mg/kg (n=12); type: functional; conditions: route intraperitoneal; summary of the method: as §2
Mus musculus [9] = assay: Effect on brain lesion measured 24 hr after permanent MCA occlusion in mice upon four i.p. doses of 30 mg/kg (n=8); type: functional; conditions: route intraperitoneal; summary of the method: as §1
Mus musculus [10] = assay: Effect on brain lesion measured 24 hour after permanent MCA occlusion in mice upon four i.p. doses of 10 mg/kg (n=9); type: functional; conditions: route intraperitoneal; summary of the method: as §1
Rattus norvegicus [11] = assay: Effect on total cerebral infarct volume measured 24 hour after permanent MCA occlusion in rat at a dose of 3 mg/kg (n=6); type: functional
Summary of the method: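 Male Fischer-344 rats underwent permanent MCA occlusion and received a single ip dose in physiological saline (0.9% NaCl) immediately after occlusion. Rectal temperature was held at 37 ± 0.5 °C during surgery. At 24 h, under Nembutal, brains were TTC-stained and infarct areas measured, with volume by Cavalieri principle. Mean ± SD; ANOVA with Dunnett's test versus vehicle.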

Mus musculus [12] = assay: Effect on brain lesion measured 24 hour after permanent MCA occlusion in mice upon three i.p. doses of 30 mg/kg (n=12); type: functional; conditions: route intraperitoneal
Summary of the method: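 Reference paradigm in male NMRI mice with permanent MCA occlusion, anesthetized with Avertin (240 mg/kg ip). Three ip injections of 30 mg/kg in physiological saline at 60, 70 and 85 min after occlusion (table footnote says 80 min). Infarct volume was measured at 24 h by TTC staining and Cavalieri calculation. Results are mean ± SD versus saline vehicle, ANOVA/Dunnett.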

With `c1ccc(C2=Nn3ccnc3Cc3cc4c(cc32)OCO4)cc1` the pIC50 [1] was 5.19.
Compound `Cc1nc2n(c1C)N=C(c1ccc(F)cc1)c1cc3c(cc1C2)OCO3` has a pIC50 [1] of 5.00.
Compound `Cc1nc2n(c1C)N=C(c1ccccc1)c1cc3c(cc1C2)OCO3` has a half-life (Rattus norvegicus [2]) of 1.2 h, a clearance (Rattus norvegicus [3]) of 3.24 L/h/kg and a pIC50 [1] of 5.47. It also gave a Brain lesion (Mus musculus [4]) of 17.1 mm³, a Total infarct volume (Rattus norvegicus [5]) of 132 mm³ and a Vd [6] of 2.7 L/kg. The Total infarct volume (Rattus norvegicus [7]) was 142 mm³ and the Total infarct volume (Rattus norvegicus [8]) was 138 mm³.
With `Cc1c(CO)nc2n1N=C(c1ccccc1)c1cc3c(cc1C2)OCO3` the Brain lesion (Mus musculus [9]) was 23 mm³, the pIC50 [1] was 5.34 and the Brain lesion (Mus musculus [10]) was 20.6 mm³.
`Clc1nc2n(c1Cl)N=C(c1ccccc1)c1cc3c(cc1C2)OCO3` gave a pIC50 [1] of less than 5.00.
`Cc1nc2n(c1C)N=C(c1ccc(Cl)cc1)c1cc3c(cc1C2)OCO3` gave a pIC50 [1] of 5.00.
For `Brc1nc2n(c1Br)N=C(c1ccccc1)c1cc3c(cc1C2)OCO3`, the pIC50 [1] was less than 5.00.
In the case of `C[C@]12N[C@H](Cc3ccccc31)c1ccccc12` [DIZOCILPINE], the Total infarct volume (Rattus norvegicus [11]) was 118 mm.
`CC1=NN=C(c2ccc(N)cc2)c2cc3c(cc2C1)OCO3` [GYKI-52466] gave a pIC50 [1] of 5.05.
Compound `NS(=O)(=O)c1cccc2c1c([N+](=O)[O-])cc1nc(O)c(O)nc12` [NBQX] has a Brain lesion (Mus musculus [12]) of 18.4 mm³.
